In test [1] the test system is MM96L. The experiment in a line: Cytotoxicity against human MM96L cells assessed as reduction in cell viability incubated for 72 hrs by MTT assay. A general note: Formazan colour is commonly taken as a measure of viable cells.
The subject of test [2] is MM96L. The experiment in a line: Cytotoxicity against human MM96L cells assessed as increase in intracellular caspase 3/7 release incubated for 72 hrs by Caspase-Glo 3/7 assay.
The subject of test [3] is NFF. The experiment in a line: Cytotoxicity against human NFF cells assessed as reduction in cell viability incubated for 72 hrs by MTT assay.
Test [4] has as its system HT-29. The experiment in a line: Cytotoxicity against human HT-29 cells assessed as reduction in cell viability incubated for 72 hrs by MTT assay. Conditions: HT-29, 72 h.
In test [5] the test system is HeLa. The experiment in a line: Cytotoxicity against human HeLa cells assessed as increase in intracellular caspase 3/7 release incubated for 72 hrs by Caspase-Glo 3/7 assay.
The subject of test [6] is NFF. The experiment in a line: Cytotoxicity against human NFF cells assessed as increase in intracellular caspase 3/7 release incubated for 72 hrs by Caspase-Glo 3/7 assay.
Test [7] relates to MDA-MB-231. The experiment in a line: Cytotoxicity against human MDA-MB-231 cells assessed as reduction in cell viability incubated for 72 hrs by MTT assay. The following applies: MDA-MB-231, 72 h.
In test [8] the test system is A549. The experiment in a line: Cytotoxicity against human A549 cells assessed as increase in intracellular caspase 3/7 release incubated for 72 hrs by Caspase-Glo 3/7 assay. The following applies: A549, 72 h.
Test [9] has as its system A549. The experiment in a line: Cytotoxicity against human A549 cells assessed as reduction in cell viability incubated for 72 hrs by MTT assay. The following applies: A549, 72 h.
The test system of test [10] is HT-29. The experiment in a line: Cytotoxicity against human HT-29 cells assessed as increase in intracellular caspase 3/7 release incubated for 72 hrs by Caspase-Glo 3/7 assay. Conditions: HT-29, 72 h.
Test [11] concerns MDA-MB-231. The experiment in a line: Cytotoxicity against human MDA-MB-231 cells assessed as increase in intracellular caspase 3/7 release incubated for 72 hrs by Caspase-Glo 3/7 assay. The following applies: MDA-MB-231, 72 h.
The test system of test [12] is HeLa. The experiment in a line: Cytotoxicity against human HeLa cells assessed as reduction in cell viability incubated for 72 hrs by MTT assay.
The target in a further test is T1, Histone deacetylase 7 (Homo sapiens, UniProt Q8WUI4).
T1 sequence (Q8WUI4 whole entry): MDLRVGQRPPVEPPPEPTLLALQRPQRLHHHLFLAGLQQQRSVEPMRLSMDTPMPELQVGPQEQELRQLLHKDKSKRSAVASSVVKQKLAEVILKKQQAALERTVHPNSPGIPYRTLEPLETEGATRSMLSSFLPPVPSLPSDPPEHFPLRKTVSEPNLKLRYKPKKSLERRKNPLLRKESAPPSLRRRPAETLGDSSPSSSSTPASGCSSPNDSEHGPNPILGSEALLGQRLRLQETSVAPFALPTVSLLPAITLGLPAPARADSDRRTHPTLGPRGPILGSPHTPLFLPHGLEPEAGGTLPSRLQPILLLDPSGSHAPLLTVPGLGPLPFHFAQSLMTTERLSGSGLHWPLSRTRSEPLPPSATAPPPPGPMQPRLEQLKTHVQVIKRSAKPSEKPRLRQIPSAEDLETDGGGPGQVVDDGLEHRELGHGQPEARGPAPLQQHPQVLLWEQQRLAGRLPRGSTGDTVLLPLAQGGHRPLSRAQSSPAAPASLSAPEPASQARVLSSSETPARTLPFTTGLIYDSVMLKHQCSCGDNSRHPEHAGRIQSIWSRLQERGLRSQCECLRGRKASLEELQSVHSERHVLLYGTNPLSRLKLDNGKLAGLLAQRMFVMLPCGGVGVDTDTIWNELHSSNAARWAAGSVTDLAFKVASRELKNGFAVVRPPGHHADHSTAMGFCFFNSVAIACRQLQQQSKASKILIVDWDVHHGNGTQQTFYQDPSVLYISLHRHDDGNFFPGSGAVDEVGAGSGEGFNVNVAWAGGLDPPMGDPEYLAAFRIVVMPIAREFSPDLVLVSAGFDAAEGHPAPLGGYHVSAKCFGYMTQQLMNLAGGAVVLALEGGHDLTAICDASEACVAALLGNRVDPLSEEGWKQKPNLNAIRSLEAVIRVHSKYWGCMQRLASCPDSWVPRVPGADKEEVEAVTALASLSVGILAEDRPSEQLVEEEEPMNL
The experiment in a line: Inhibition of human recombinant HDAC7 pre-incubated for 15 mins before Ac-Leu-Gly-Lys(trifluroAc)-AMC substrate addition and measured after 60 mins by fluorescence based assay.

In a further test the target is T2, Histone deacetylase 8 (Homo sapiens, UniProt Q9BY41).
T2 sequence (Q9BY41 whole entry): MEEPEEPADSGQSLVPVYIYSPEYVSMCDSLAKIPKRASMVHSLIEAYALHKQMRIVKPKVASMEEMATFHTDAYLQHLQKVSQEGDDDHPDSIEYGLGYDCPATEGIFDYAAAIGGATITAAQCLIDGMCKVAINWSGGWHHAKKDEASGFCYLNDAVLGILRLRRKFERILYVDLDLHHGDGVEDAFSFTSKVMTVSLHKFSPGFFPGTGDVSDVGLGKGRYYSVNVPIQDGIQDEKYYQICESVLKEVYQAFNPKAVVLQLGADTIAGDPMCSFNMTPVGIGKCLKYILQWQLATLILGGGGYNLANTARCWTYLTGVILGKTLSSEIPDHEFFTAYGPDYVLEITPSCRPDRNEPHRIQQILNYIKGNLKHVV
The experiment in a line: Inhibition of human recombinant HDAC8 pre-incubated for 30 mins before Ac-Leu- Gly-Lys(Ac)-AMC substrate addition and measured after 90 mins by fluorescence based assay.

The species entered for test [13] is Homo sapiens. The experiment in a line: Selectivity index, ratio of IC50 for inhibition of human recombinant HDAC2 to IC50 for inhibition of human recombinant HDAC1.
Test [14] is filed under the species Homo sapiens. The experiment in a line: Selectivity index, ratio of IC50 for inhibition of human recombinant HDAC7 to IC50 for inhibition of human recombinant HDAC1. In a few lines:
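HDAC7 arm: 5 ng/mL recombinant human HDAC7 pre-incubated 15 min with inhibitor, then Ac-Leu-Gly-Lys(trifluoroAc)-AMC (20 µM) for 60 min at 37°C. Developer was trypsin with 10 μM SAHA, 15 min; fluorescence 350/460 nm. HDAC1 was run with 30 min pre-incubation, 12 µM Ac-Leu-Gly-Lys(Ac)-AMC, 90 min. Ratio of the HDAC7 IC50 to the HDAC1 IC50.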

The species entered for test [15] is Homo sapiens. The experiment in a line: Selectivity index, ratio of IC50 for inhibition of human recombinant HDAC8 to IC50 for inhibition of human recombinant HDAC1.
The target of a further test is Histone deacetylase 3 (Homo sapiens, UniProt O15379). The experiment in a line: Inhibition of human recombinant HDAC3 pre-incubated for 30 mins before Ac-Leu- Gly-Lys(Ac)-AMC substrate addition and measured after 90 mins by fluorescence based assay.
Chain of Histone deacetylase 3 (O15379 whole entry): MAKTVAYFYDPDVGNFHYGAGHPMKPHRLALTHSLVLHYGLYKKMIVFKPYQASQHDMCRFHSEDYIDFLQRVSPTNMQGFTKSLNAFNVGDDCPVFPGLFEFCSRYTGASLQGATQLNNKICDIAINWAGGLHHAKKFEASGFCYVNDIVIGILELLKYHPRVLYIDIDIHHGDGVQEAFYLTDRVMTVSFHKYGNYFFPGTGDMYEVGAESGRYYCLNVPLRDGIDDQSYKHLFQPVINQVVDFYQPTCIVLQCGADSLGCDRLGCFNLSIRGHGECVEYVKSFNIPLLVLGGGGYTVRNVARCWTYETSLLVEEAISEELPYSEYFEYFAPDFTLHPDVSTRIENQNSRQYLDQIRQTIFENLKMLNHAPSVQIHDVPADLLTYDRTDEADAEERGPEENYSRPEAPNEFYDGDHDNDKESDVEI
For another test, the target named is Histone deacetylase 2 (Homo sapiens, UniProt Q92769). The experiment in a line: Inhibition of human recombinant HDAC2 pre-incubated for 30 mins before Ac-Leu- Gly-Lys(Ac)-AMC substrate addition and measured after 90 mins by fluorescence based assay.
Chain of Histone deacetylase 2 (Q92769 whole entry): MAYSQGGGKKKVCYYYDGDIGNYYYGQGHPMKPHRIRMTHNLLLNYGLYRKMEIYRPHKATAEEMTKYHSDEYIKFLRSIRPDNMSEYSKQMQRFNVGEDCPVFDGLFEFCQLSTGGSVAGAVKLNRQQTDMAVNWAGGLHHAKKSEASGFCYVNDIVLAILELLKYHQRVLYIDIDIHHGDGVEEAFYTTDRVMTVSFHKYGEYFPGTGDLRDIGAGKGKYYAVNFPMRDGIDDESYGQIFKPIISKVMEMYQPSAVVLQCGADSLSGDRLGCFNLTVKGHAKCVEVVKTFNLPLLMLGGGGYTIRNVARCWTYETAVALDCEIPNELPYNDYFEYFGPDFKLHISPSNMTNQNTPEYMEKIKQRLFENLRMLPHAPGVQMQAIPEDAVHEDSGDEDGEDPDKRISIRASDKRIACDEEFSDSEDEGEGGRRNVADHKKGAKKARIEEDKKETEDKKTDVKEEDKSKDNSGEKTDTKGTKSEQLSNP
The species entered for test [16] is Homo sapiens. The experiment in a line: Selectivity index, ratio of IC50 for inhibition of human recombinant HDAC3 to IC50 for inhibition of human recombinant HDAC1.
Test [17] addresses T3, Histone deacetylase 1 (Homo sapiens, UniProt Q13547). The experiment in a line: Inhibition of human recombinant HDAC1 pre-incubated for 30 mins before Ac-Leu- Gly-Lys(Ac)-AMC substrate addition and measured after 90 mins by fluorescence based assay.
Test [18] addresses T3, Histone deacetylase 1. The experiment in a line: Inhibition of HDAC1 in human MM96L cells assessed as activation of histone H4 acetylation at Lys5, Lys8, Lys12 and Lys16 residues by Western blot analysis. The format is cell-based. For orientation: A western blot detects proteins with antibodies after separation by electrophoresis.

T3 sequence (Q13547 whole entry): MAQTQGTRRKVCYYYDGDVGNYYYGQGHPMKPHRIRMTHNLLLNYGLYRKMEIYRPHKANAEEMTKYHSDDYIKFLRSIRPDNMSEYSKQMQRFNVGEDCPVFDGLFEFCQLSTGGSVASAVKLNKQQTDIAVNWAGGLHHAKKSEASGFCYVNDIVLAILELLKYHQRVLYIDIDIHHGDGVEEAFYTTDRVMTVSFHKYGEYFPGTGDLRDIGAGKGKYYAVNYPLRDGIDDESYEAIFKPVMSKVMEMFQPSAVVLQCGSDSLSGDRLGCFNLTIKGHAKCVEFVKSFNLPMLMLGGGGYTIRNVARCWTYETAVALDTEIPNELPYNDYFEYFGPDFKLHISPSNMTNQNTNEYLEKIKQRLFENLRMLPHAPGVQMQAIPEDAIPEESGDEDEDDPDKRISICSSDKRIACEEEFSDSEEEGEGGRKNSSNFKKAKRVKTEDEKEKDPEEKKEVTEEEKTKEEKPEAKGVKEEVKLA

The IC50 is the concentration that inhibits the measured activity by half. In general, EC50 refers to the concentration at which the effect is half-maximal. With `CC(C)C(C(=O)Nc1ccc(C(=O)NO)cc1)c1ccccc1` (racemic), the IC50 in the test with MM96L [1] came out at 300 nM; in the test with NFF [3], 500 nM; with HT-29 [4], 600 nM; in the test with MDA-MB-231 [7], 1500 nM; in the test on A549 [9] it was 1500 nM; in the test on HeLa [12], 700 nM. For the same molecule, the EC50 in the test on MM96L [2] was determined as 900 nM; in the test with HeLa [5] it was 8100 nM; with NFF [6], 24300 nM; in the test with A549 [8], 15600 nM; in the test on HT-29 [10], 1700 nM; with MDA-MB-231 [11] it was 2400 nM.
Take `CN(C)c1ccc(C2(C(=O)Nc3ccc(C(=O)NO)cc3)CCCC2)cc1`: the IC50 on Histone deacetylase 7 stood at 2500 nM; on Histone deacetylase 8 it was 89 nM; at Histone deacetylase 3, 9 nM; on Histone deacetylase 2, 49 nM; on Histone deacetylase 1 [17], 4 nM. The Ratio IC50 in the test filed under Homo sapiens [13] was in the range of 5 to 12; in the test listed under Homo sapiens [14], 140 to 600; in the test filed under Homo sapiens [15], 14 to 61; in the test filed under Homo sapiens [16], 2 to 3.
`O=C(NO)c1ccc(NC(=O)C2(c3ccc4ccccc4c3)CCOCC2)cc1`: the IC50 was 20 nM in the test with MM96L [1]; 400 nM in the test with NFF [3]; 44 nM on Histone deacetylase 8; 40 nM in the test with HT-29 [4]; 100 nM in the test on MDA-MB-231 [7]; 100 nM with A549 [9]. Moreover, the concentration for half-maximal inhibition (IC50) at Histone deacetylase 3 worked out at 2 nM; on Histone deacetylase 2 it was 8 nM; with HeLa [12] it was 30 nM. For the same molecule, the EC50 in the test on MM96L [2] stood at 60 nM; with HeLa [5], 700 nM; with NFF [6] it was 4300 nM; in the test with A549 [8] it was 2600 nM; in the test on HT-29 [10] it was 200 nM; in the test on MDA-MB-231 [11] it was 300 nM. The inhibition result at Histone deacetylase 1 [18] was “Dose-dependent effect”.
